Experimental data taken from ChEMBL document CHEMBL1127337, “1-((7,7-Dimethyl-2(S)-(2(S)-amino-4-(methylsulfonyl)butyramido)bicyclo [2.2.1]-heptan-1(S)-yl)methyl)sulfonyl)-4-(2-methylphenyl)piperaz ine (L-368,899): an orally bioavailable, non-peptide oxytocin antagonist with potential utility for managing preterm labor” (J Med Chem, 1994).
Active and inactive are the calls of the source. No cut-off for these calls is given here.

Experiments:
Oxytocin receptor [1] = molecular target: T1, Oxytocin receptor (Rattus norvegicus, UniProt P70536); assay: Displacement of [3H]OT from binding to oxytocin receptor of rat uterus
T1 sequence (P70536 whole entry): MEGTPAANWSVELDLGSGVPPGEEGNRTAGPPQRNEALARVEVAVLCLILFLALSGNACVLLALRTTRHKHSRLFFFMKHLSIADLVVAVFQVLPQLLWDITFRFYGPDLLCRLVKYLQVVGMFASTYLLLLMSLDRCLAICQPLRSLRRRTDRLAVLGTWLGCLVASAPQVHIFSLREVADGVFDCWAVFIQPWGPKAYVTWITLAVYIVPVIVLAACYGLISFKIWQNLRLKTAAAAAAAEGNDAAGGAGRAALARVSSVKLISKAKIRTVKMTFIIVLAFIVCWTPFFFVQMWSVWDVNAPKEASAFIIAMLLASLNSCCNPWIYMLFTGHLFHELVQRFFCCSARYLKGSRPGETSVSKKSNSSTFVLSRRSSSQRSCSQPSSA
How it was run: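 Competition binding against [3H]OT on uterine tissue from pregnant rats (day 22-23 of gestation) or DES-pretreated rats. IC50 is the molar concentration giving 50% displacement of radioligand.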

Vasopressin V1a receptor = Vasopressin V1a receptor (Rattus norvegicus, UniProt P30560); assay: Displacement of [3H]AVP from binding to arginine vasopressin 1a (V1a) […] of rat liver
Vasopressin V1a receptor, sequence (P30560 whole entry): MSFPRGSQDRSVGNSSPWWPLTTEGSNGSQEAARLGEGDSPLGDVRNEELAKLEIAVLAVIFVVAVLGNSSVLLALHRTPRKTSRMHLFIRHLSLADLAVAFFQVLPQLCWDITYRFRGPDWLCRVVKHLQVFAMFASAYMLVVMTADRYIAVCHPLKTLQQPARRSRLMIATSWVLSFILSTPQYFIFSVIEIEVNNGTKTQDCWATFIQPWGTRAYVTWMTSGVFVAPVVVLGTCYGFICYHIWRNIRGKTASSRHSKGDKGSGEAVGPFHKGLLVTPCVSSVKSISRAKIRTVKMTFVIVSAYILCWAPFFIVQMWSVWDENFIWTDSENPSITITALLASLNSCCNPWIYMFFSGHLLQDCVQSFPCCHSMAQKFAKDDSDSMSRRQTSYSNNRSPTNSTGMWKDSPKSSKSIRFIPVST
How it was run: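 Competition binding against [3H]AVP on liver from male rats (V1a site). IC50 is the molar concentration giving 50% radioligand displacement.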

Vasopressin V2 receptor = Vasopressin V2 receptor (Rattus norvegicus, UniProt Q00788); assay: Displacement of [3H]-AVP from binding to Vasopressin receptor V2 of rat kidney
Vasopressin V2 receptor, sequence (Q00788 whole entry): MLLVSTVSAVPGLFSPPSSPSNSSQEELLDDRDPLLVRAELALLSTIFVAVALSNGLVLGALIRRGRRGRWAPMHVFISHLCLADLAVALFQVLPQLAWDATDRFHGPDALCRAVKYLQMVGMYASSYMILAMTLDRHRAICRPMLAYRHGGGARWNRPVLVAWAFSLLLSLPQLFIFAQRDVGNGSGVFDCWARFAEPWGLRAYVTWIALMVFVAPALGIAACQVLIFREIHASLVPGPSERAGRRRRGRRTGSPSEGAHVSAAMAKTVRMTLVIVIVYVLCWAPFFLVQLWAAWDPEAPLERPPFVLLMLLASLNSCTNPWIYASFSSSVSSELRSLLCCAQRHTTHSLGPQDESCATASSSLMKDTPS
How it was run: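 [3H]AVP competition binding on kidney medulla from male rats (V2 site). IC50 is the molar concentration displacing 50% of radioligand.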

[2] = Aqueous solubilities were determined by dissolving an crystalline hemisulfate and […] salts, respectively in water and adding acetate to pH 5.0, concentrations are expressed in free base equivalents; assay type: ADME; conditions: water adjusted with acetate, read-out: S
How it was run: (§1)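 Crystalline hemisulfate or dihydrochloride salt dissolved in water, then acetate added to pH 5.0 to measure aqueous solubility.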

Rattus norvegicus [3] = assay: AD50 value which refers to the dose given intravenously (iv) that reduces by 50% the contractile response of the in situ rat uterus to exogenous OT was determined for the compound in vivo; assay type: functional
How it was run: (§2)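 Anesthetized DES-pretreated rats set up for isometric recording of in situ uterine contraction; OT 1 µg/kg iv every 35 min, third response taken as 100%. Antagonist infused iv over 10 min in saline, saline with 2% DMSO, or 15% DMSO plus 15% emulphor. AD50 is the dose cutting the response to the fourth OT injection by 50% relative to vehicle-treated rats.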

Rattus norvegicus [4] = assay: In vivo dose given intraduodenally (id) that reduces by 50% the contractile response of the in situ rat uterus to exogenous OT; NA=Inactive at 1.0; assay type: functional, organism-based
How it was run: (§3)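 Uterine contraction recorded isometrically in situ in anesthetized DES-pretreated rats; OT 1 µg/kg iv at 35-min intervals, third response set as 100%. Antagonist injected intraduodenally as a suspension in saline with 1% methocel. AD50 is the dose lowering the response to the fourth OT injection by 50% against the vehicle group.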

Rattus norvegicus [5] = assay: In vivo dose given intravenously (iv) that reduces by 50% the contractile response of the in situ rat uterus to exogenous OT; assay type: functional; how it was run: as §2
Rattus norvegicus [6] = assay: In vivo dose given intraduodenally (id) that reduces by 50% the contractile response of the in situ rat uterus to exogenous OT; assay type: functional; how it was run: as §3
Oxytocin receptor [7] = molecular target: T1, Oxytocin receptor; assay: In vitro antagonism of OT-induced uterine contractions, against rat uterus by measuring pA2 value which refers to the negative logarithm of the molar concentration; assay type: functional, tissue-based; conditions: read-out: pA2 (converted)
How it was run: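 Uteri isolated from diethylstilbestrol-pretreated rats; contractions evoked by oxytocin. pA2 = negative log of molar antagonist concentration giving a 2-fold rightward shift of the oxytocin dose-response curve (dose ratio 2), derived by Schild analysis.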

Oxytocin receptor [8] = molecular target: T1, Oxytocin receptor; assay: In vitro antagonism of OT-induced uterine contractions, against rat uterus by measuring pA2 value; assay type: functional, tissue-based; conditions: read-out: pA2 (converted)
How it was run: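 Uteri isolated from DES-pretreated rats and contracted with OT. pA2 is the negative log molar antagonist concentration giving a 2-fold rightward shift of the OT dose-response curve (dose ratio 2), derived from Schild plots.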

[9] = Aqueous solubilities were determined by dissolving an crystalline hemisulfate and […] salts, respectively in water and adding acetate to pH 5.0, concentrations are expressed in free base equivalents.; assay type: ADME; conditions: water adjusted with acetate, read-out: S; how it was run: as §1
Rattus norvegicus [10] = assay: in vivo dose given intravenously (iv) that reduces by 50% the contractile response of the in situ rat uterus to exogenous OT; assay type: functional; how it was run: as §2
Rattus norvegicus [11] = assay: In vivo dose given intraduodenally (id) that reduces by 50% the contractile response of the in situ rat uterus to exogenous OT; ca.20; assay type: functional; how it was run: as §3
Rattus norvegicus [12] = assay: In vivo dose given intraduodenally (id) that reduces by 50% the contractile response of the in situ rat uterus to exogenous OT; NA=Inactive at 3.0 mg/Kg; assay type: functional, organism-based; how it was run: as §3
Rattus norvegicus [13] = assay: In vivo dose given intraduodenally (id) that reduces by 50% the contractile response of the in situ rat uterus to exogenous OT; ca.2; assay type: functional; how it was run: as §3

| Structure (SMILES) | IC50 (Oxytocin receptor [1]) [nM] | IC50 (Vasopressin V1a receptor) [nM] | IC50 (Vasopressin V2 receptor) [nM] | solubility [2] [µg/mL] | Kb (Oxytocin receptor [7]) [nM] | Kb (Oxytocin receptor [8]) [nM] | solubility [9] [µg/mL] | AD50 (Rattus norvegicus [3]) [mg/kg] | AD50 (Rattus norvegicus [4]) | AD50 (Rattus norvegicus [5]) [mg/kg] | AD50 (Rattus norvegicus [6]) [mg/kg] | AD50 (Rattus norvegicus [10]) [mg/kg] | AD50 (Rattus norvegicus [11]) [mg/kg] | AD50 (Rattus norvegicus [12]) | AD50 (Rattus norvegicus [13]) [mg/kg] |
| --- | --- | --- | --- | --- | --- | --- | --- | --- | --- | --- | --- | --- | --- | --- | --- |
| Cc1ccccc1N1CCN(S(=O)(=O)C[C@]23CCC(C[C@@H]2NC(=O)[C@H](CCS(C)(=O)=O)NC2CCCCC2)C3(C)C)CC1 | 15 | 600 | 230 | – | – | – | – | – | – | – | – | – | – | – | – |
| Cc1ccccc1N1CCN(S(=O)(=O)C[C@]23CCC(C[C@@H]2NC(=O)[C@H](CCS(C)(=O)=O)NC2CCNCC2)C3(C)C)CC1 | 1.3 | 220 | 130 | 3000 | – | – | – | – | inactive | 0.021 | – | – | – | – | – |
| CN[C@@H](CCS(C)(=O)=O)C(=O)N[C@H]1CC2CC[C@]1(CS(=O)(=O)N1CCN(c3ccccc3C)CC1)C2(C)C | 9.2 | 320 | 350 | – | – | – | – | – | – | – | – | – | – | – | – |
| Cc1ccccc1N1CCN(S(=O)(=O)C[C@]23CCC(C[C@@H]2NC(=O)[C@H](CCS(C)(=O)=O)NC2CCOCC2)C3(C)C)CC1 | 2.4 | 680 | 270 | 360 | – | – | – | – | – | 0.045 | 1.4 | – | – | – | – |
| Cc1ccccc1N1CCN(S(=O)(=O)C[C@]23CCC(C[C@@H]2NC(=O)[C@H](CCS(C)(=O)=O)N(C)C)C3(C)C)CC1 | 4.9 | 360 | 290 | 3100 | – | 1 | – | – | – | 0.13 | 2.6 | – | – | – | – |
| CC1(C)C2CC[C@@]1(CS(=O)(=O)N1CCC3(CCc4ccccc43)CC1)[C@@H](NC(=O)[C@@H](N)CCS(C)(=O)=O)C2 | 12 | 890 | 2400 | – | – | – | 1500 | – | – | – | – | 0.84 | 20 | – | – |
| CC1(C)C2CC[C@@]1(CS(=O)(=O)N1CCC3(CCc4ccccc43)CC1)[C@@H](NC(=O)[C@@H](N)CCC(N)=O)C2 | 12 | 2300 | 5100 | – | – | – | – | – | – | – | >30 | – | – | – | 2 |

The next lines start with results.

| IC50 (Oxytocin receptor [1]) [nM] | IC50 (Vasopressin V1a receptor) [nM] | IC50 (Vasopressin V2 receptor) [nM] | solubility [2] [µg/mL] | Kb (Oxytocin receptor [7]) [nM] | Kb (Oxytocin receptor [8]) [nM] | solubility [9] [µg/mL] | Structure (SMILES) | AD50 (Rattus norvegicus [3]) [mg/kg] | AD50 (Rattus norvegicus [4]) | AD50 (Rattus norvegicus [5]) [mg/kg] | AD50 (Rattus norvegicus [6]) [mg/kg] | AD50 (Rattus norvegicus [10]) [mg/kg] | AD50 (Rattus norvegicus [11]) [mg/kg] | AD50 (Rattus norvegicus [12]) | AD50 (Rattus norvegicus [13]) [mg/kg] |
| --- | --- | --- | --- | --- | --- | --- | --- | --- | --- | --- | --- | --- | --- | --- | --- |
| 1.4 | 440 | 160 | < 300 | – | – | – | Cc1ccccc1N1CCN(S(=O)(=O)C[C@]23CCC(C[C@@H]2NC(=O)[C@H](CCS(C)(=O)=O)NC2CCS(=O)(=O)CC2)C3(C)C)CC1 | 0.031 | inactive | – | – | – | – | – | – |
| 8.9 | 370 | 570 | 3700 | 1.26 | – | – | Cc1ccccc1N1CCN(S(=O)(=O)C[C@]23CCC(C[C@@H]2NC(=O)[C@@H](N)CCS(C)(=O)=O)C3(C)C)CC1 | – | – | 0.35 | 7 | – | – | – | – |
| 18 | 1300 | 310 | 230 | – | – | – | CCN(CC)[C@@H](CCS(C)(=O)=O)C(=O)N[C@H]1CC2CC[C@]1(CS(=O)(=O)N1CCN(c3ccccc3C)CC1)C2(C)C | – | – | – | – | – | – | – | – |
| 2.8 | 650 | 240 | – | – | – | 190 | Cc1ccccc1N1CCN(S(=O)(=O)C[C@]23CCC(C[C@@H]2NC(=O)[C@H](CCS(C)(=O)=O)N(CCO)CCO)C3(C)C)CC1 | – | – | 0.087 | – | – | – | inactive | – |
